According to ChEMBL document CHEMBL4219023, “Synthesis and biological activity of novel tert-amylphenoxyalkyl (homo)piperidine derivatives as histamine H3R ligands” (Bioorg Med Chem, 2017):
Active and inactive are the calls of the source. No cut-off for these calls is given here.

Legend:
[1] = molecular target: T1, Histamine H3 receptor (Homo sapiens, UniProt Q9Y5N1); test: Displacement of [125I]Iodoproxyfan from recombinant human histamine H3 receptor expressed in CHOK1 cell membranes after 90 mins
T1 sequence (Q9Y5N1 whole entry): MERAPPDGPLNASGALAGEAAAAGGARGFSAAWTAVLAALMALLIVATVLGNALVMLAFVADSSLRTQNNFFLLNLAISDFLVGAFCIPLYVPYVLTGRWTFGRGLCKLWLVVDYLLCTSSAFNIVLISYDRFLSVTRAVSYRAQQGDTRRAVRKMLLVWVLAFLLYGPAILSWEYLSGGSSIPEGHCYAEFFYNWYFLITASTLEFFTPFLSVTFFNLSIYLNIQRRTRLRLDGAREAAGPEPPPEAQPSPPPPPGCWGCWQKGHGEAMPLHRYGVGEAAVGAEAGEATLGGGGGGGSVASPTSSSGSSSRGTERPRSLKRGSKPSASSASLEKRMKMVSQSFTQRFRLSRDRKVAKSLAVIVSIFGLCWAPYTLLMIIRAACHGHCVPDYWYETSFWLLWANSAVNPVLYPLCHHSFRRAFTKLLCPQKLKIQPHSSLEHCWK
Outline: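 Membranes of CHO-K1 cells expressing hH3R were incubated 90 min at 25 °C, shaken at 250 rpm, with [125I]iodoproxyfan (16–50 pM) and test compound. Nonspecific binding was defined with 1 μM imetit. Separation by filtration on PEI-treated GF/B filters. Ki obtained from IC50 by Cheng-Prusoff.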

[2] = system: Mus musculus; test: Anticonvulsant activity in CF-1 albino mouse assessed as protection against maximal electroshock-induced seizures at 30 mg/kg, ip after 0.5 hrs; assay type: functional, organism-based
Outline: (§1)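 Male CF-1 albino mice received compound i.p. as a suspension in 0.5% methylcellulose (30, 100 or 300 mg/kg). Maximal electroshock seizure test read 0.5 h and 4 h after dosing. Result given as animals protected/animals tested.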

[3] = system: Mus musculus; test: Anticonvulsant activity in CF-1 albino mouse assessed as protection against maximal electroshock-induced seizures at 30 mg/kg, ip after 4 hrs; assay type: functional, organism-based; outline: as §1
[4] = system: Mus musculus; test: Anticonvulsant activity in CF-1 albino mouse assessed as protection against maximal electroshock-induced seizures at 100 mg/kg, ip after 4 hrs; assay type: functional, organism-based; outline: as §1
[5] = system: Mus musculus; test: Anticonvulsant activity in CF-1 albino mouse assessed as protection against maximal electroshock-induced seizures at 300 mg/kg, ip after 0.5 hrs; assay type: functional, organism-based; outline: as §1
[6] = system: Mus musculus; test: Anticonvulsant activity in CF-1 albino mouse assessed as protection against subcutaneous pentetrazole-induced seizures at 30 mg/kg, ip after 0.5 hrs; assay type: functional, organism-based
[7] = system: Mus musculus; test: Anticonvulsant activity in CF-1 albino mouse assessed as protection against subcutaneous pentetrazole-induced seizures at 30 mg/kg, ip after 4 hrs; assay type: functional, organism-based
[8] = system: Mus musculus; test: Anticonvulsant activity in CF-1 albino mouse assessed as protection against subcutaneous pentetrazole-induced seizures at 100 mg/kg, ip after 0.5 hrs; assay type: functional, organism-based
[9] = system: Mus musculus; test: Anticonvulsant activity in CF-1 albino mouse assessed as protection against subcutaneous pentetrazole-induced seizures at 100 mg/kg, ip after 4 hrs; assay type: functional, organism-based
[10] = system: Mus musculus; test: Anticonvulsant activity in CF-1 albino mouse assessed as protection against subcutaneous pentetrazole-induced seizures at 300 mg/kg, ip after 0.5 hrs; assay type: functional, organism-based
[11] = system: Mus musculus; test: Anticonvulsant activity in CF-1 albino mouse assessed as protection against subcutaneous pentetrazole-induced seizures at 300 mg/kg, ip after 4 hrs; assay type: functional, organism-based
[12] = system: Mus musculus; test: Neurotoxicity in CF-1 albino mouse at 30 mg/kg, ip after 0.5 hrs by rotarod test; assay type: toxicity, organism-based; conditions: in vivo
Outline: (§2)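 Male CF-1 mice were dosed i.p. with compound suspended in 0.5% methylcellulose (30, 100 or 300 mg/kg). Neurotoxicity was scored by rotarod 0.5 h and 4 h after dosing, as animals showing toxicity/animals tested. Type of toxicity was noted, e.g. inability to grasp the rod, tremors, death.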

[13] = system: Mus musculus; test: Neurotoxicity in CF-1 albino mouse at 30 mg/kg, ip after 4 hrs by rotarod test; assay type: toxicity, organism-based; conditions: in vivo; outline: as §2
[14] = system: Mus musculus; test: Neurotoxicity in CF-1 albino mouse at 100 mg/kg, ip after 4 hrs by rotarod test; assay type: toxicity, organism-based; conditions: in vivo; outline: as §2
[15] = Lipophilicity of compound by RP-TLC analysis; assay type: physicochemical; conditions: methanol:acetic acid:water
Outline: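 Reversed-phase TLC on RP-18 plates with methanol:acetic acid:water mobile phase (acid constant at 10%, methanol 85–55% in 5% steps). Spots visualised with iodine. RM values were derived from Rf and extrapolated to zero methanol to give RM0.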

[16] = system: Rattus norvegicus; test: Anticonvulsant activity in albino Sprague-Dawley rat assessed as protection against maximal electroshock-induced seizures at 30 mg/kg, po after 0.5 to 4 hrs; assay type: functional, organism-based
Outline: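 Male Sprague-Dawley rats, four per group, were given compound orally at a fixed 30 mg/kg in 0.5% methylcellulose suspension. Maximal electroshock test was read at 0.5 h and 4 h.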

[17] = system: IMR-32; test: Cytotoxicity against human IMR32 cells assessed as reduction in cell viability after 48 hrs by EZ4U Non-radioactive cell proliferation assay; assay type: cell-based; conditions: IMR-32, 48 h
Outline: (§3)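 IMR-32 cells (2×10^4/well) or HEK-293 cells (1.5×10^4/well) in DMEM with 10% FBS were preincubated 24 h at 37 °C, 5% CO2. Compounds from 25 mM DMSO stocks were added at final 0.01–250 μM, with DMSO ≤1%. After 48 h, EZ4U label was added for 5 h and absorbance read at 492 nm.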

[18] = molecular target: T1, Histamine H3 receptor; test: Displacement of [3H]Nalpha-Methylhistamine from recombinant human histamine H3 receptor expressed in HEK293 cell membranes after 90 mins by liquid scintillation counting analysis
[19] = system: Mus musculus; test: Anticonvulsant activity in CF-1 albino mouse assessed as protection against maximal electroshock-induced seizures at 100 mg/kg, ip after 0.5 hrs; assay type: functional, organism-based; outline: as §1
[20] = system: Mus musculus; test: Neurotoxicity in CF-1 albino mouse assessed as unable to grasp at 100 mg/kg, ip after 0.5 hrs by rotarod test; assay type: toxicity, organism-based; conditions: in vivo
Outline: (§4)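 Anticonvulsant Screening Program (NINDS) Phase 1 neurotoxicity screen in male albino CF-1 mice. Compounds were given i.p. as suspensions in 0.5% methylcellulose at 30, 100 and/or 300 mg/kg, and animals were observed 0.5 h and 4 h after dosing. The rotarod test was scored as number of animals showing toxicity over number tested, with the kind of toxicity recorded: inability to grasp rotorod, death, diarrhea, continuous seizure activity, loss of righting reflex, myoclonic jerks or tremors.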

[21] = system: Mus musculus; test: Neurotoxicity in CF-1 albino mouse assessed as death at 300 mg/kg, ip after 0.5 hrs by rotarod test; assay type: toxicity, organism-based; conditions: in vivo; outline: as §4
[22] = system: Mus musculus; test: Neurotoxicity in CF-1 albino mouse assessed as death at 100 mg/kg, ip after 4 hrs by rotarod test; assay type: toxicity, organism-based; conditions: in vivo; outline: as §4
[23] = molecular target: T1, Histamine H3 receptor; test: Antagonist activity at recombinant human histamine H3 receptor expressed in HEK293 cells assessed as inhibition of forskolin-stimulated intracellular cAMP accumulation after 30 mins by TR-FRET TR-FRET assay; assay type: functional, cell-based
Outline: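 TR-FRET cAMP immunoassay in HEK293 cells stably expressing hH3R, 300 cells/well. (R)-α-methylhistamine (15 nM), forskolin (10 μM) and antagonist (0.1 nM–10 μM) added together. Stimulation 30 min at room temperature, then Eu-cAMP tracer and ULight anti-cAMP antibody added for 1 h. Mean of three experiments, each in triplicate.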

[24] = system: HEK293; test: Cytotoxicity against HEK293 cells assessed as reduction in cell viability after 48 hrs by EZ4U Non-radioactive cell proliferation assay; assay type: cell-based; conditions: Homo sapiens, HEK293, 48 h; outline: as §3
[25] = molecular target: CYP3A4 (Homo sapiens, UniProt P08684); test: Activation of recombinant human CYP3A4 using Luciferin-BE as substrate at 25 uM in presence of NADPH by P450-Glo luminescence assay relative to control; assay type: ADME; conditions: recombinant human CYP3A4, probe Luciferin-PPXE, in the assay text read “Luciferin-PPXE” for “Luciferin-BE”, read-out: Activity
CYP3A4, sequence (P08684 whole entry): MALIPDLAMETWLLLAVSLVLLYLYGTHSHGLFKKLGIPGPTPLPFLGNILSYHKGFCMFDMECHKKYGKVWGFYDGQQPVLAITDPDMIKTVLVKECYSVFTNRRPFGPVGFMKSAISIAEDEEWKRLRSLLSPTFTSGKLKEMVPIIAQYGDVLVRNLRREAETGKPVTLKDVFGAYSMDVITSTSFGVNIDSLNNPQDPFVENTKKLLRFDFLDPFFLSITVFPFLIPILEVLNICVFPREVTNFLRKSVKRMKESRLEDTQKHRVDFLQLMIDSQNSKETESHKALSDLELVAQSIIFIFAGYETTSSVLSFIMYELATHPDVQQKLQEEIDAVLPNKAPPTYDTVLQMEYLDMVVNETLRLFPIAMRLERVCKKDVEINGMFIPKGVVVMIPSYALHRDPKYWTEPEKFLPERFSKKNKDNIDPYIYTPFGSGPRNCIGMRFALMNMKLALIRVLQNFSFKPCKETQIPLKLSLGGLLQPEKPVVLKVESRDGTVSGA
Outline: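 Recombinant human CYP3A4 P450-Glo luminescence assay: enzyme converts luciferin substrate to D-luciferin, then firefly luciferase is added and light output read as a measure of CYP3A4 activity. Final ligand concentrations 0.025–25 μM.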

[26] = Safety index, ratio of compound IC50 to doxorubicin IC50 for HEK293 cells after 48 hrs by EZ4U non-radioactive cell proliferation assay; assay type: ADME, cell-based; conditions: human, read-out: Ratio IC50
[27] = Safety index, ratio of compound IC50 to doxorubicin IC50 for human IMR32 cells after 48 hrs by EZ4U Non-radioactive cell proliferation assay; assay type: ADME, cell-based; conditions: IMR-32 cells, read-out: Ratio IC50
[28] = system: Mus musculus; test: Neurotoxicity in CF-1 albino mouse assessed as death at 300 mg/kg, ip after 0.5 hrs by rotarod test; conditions: in vivo
[29] = system: Mus musculus; test: Anticonvulsant activity in CF-1 albino mouse assessed as protection against maximal electroshock-induced seizures at 300 mg/kg, ip after 4 hrs; assay type: functional, organism-based; outline: as §1

| Compound | Ki [1] | Activity [2] | Activity [3] | Activity [4] | Activity [6] | Activity [7] | Activity [8] | Activity [9] | Activity [13] | Rm [15] | Activity [19] | further results |
| --- | --- | --- | --- | --- | --- | --- | --- | --- | --- | --- | --- | --- |
| CCC(C)(C)c1ccc(OCCCCCCCCN2CCCC(C)C2)cc1.O=C(O)C(=O)O (centres undefined) | 121 nM | inactive | inactive | Active | inactive | inactive | inactive | inactive | Non-Toxic | 3.562 |  | Activity [5]: Active; Activity [10]: inactive; Activity [11]: inactive; Activity [12]: Non-Toxic; Activity [14]: Non-Toxic; Activity [16]: inactive |
| COc1cccc2c1C(=O)c1c(O)c3c(c(O)c1C2=O)C[C@@](O)(C(=O)CO)C[C@@H]3O[C@H]1C[C@H](N)[C@H](O)[C@H](C)O1 [DOXORUBICIN] |  |  |  |  |  |  |  |  |  |  |  | IC50 [17]: 5.1 nM |
| CCC(C)(C)c1ccc(OCCCCN2CCCC(C)C2)cc1.O=C(O)C(=O)O (centres undefined) |  | Active | inactive | Active | inactive | inactive |  | inactive | Non-Toxic | 2.294 | Active | Ki [18]: 46 nM; Activity [20]: Toxic; Activity [21]: Toxic; Activity [22]: Toxic; Activity [16]: inactive |
| CCC(C)(C)c1ccc(OCCCCCCCN2CCC(C)CC2)cc1.O=C(O)C(=O)O | 64.4 nM | inactive | inactive | Active | inactive | inactive | inactive | inactive | Non-Toxic |  | Active |  |
| CCC(C)(C)c1ccc(OCCCCCN2CCCCC2)cc1.O=C(O)C(=O)O | 8.8 nM | inactive | inactive | inactive | inactive | inactive | inactive | inactive | Non-Toxic | 2.172 |  | EC50 [23]: 157 nM; IC50 [24]: 41200 nM; IC50 [17]: 72700 nM; activity at 25 µM [25]: 21%; Activity [14]: Non-Toxic; selectivity ratio at 48 h [26]: 50 to 90; selectivity ratio at 48 h [27]: > 1000 |
| CCC(C)(C)c1ccc(OCCCCCCCCN2CCCCC2)cc1.O=C(O)C(=O)O | 326 nM |  |  |  |  |  |  |  |  | 3.075 |  |  |
| CCC(C)(C)c1ccc(OCCCCCN2CCCC(C)C2)cc1.O=C(O)C(=O)O (centres undefined) | 13.6 nM | inactive | inactive | Active | inactive | inactive | inactive | inactive | Non-Toxic | 2.342 |  | EC50 [23]: 164 nM; IC50 [24]: 25100 nM; IC50 [17]: 30900 nM; activity at 25 µM [25]: 52%; selectivity ratio at 48 h [26]: 50 to 90; selectivity ratio at 48 h [27]: > 1000 |
| CCC(C)(C)c1ccc(OCCCCCCN2CCCCC2)cc1.O=C(O)C(=O)O | 46.5 nM | inactive | inactive | Active | inactive | inactive | inactive | inactive | Non-Toxic | 2.456 | Active | Activity [20]: Toxic; Activity [14]: Non-Toxic; Activity [28]: Toxic |
| CCC(C)(C)c1ccc(OCCCCCN2CCC(C)CC2)cc1 | 23.4 nM |  |  |  |  |  |  |  |  |  |  | IC50 [24]: 37100 nM; IC50 [17]: 27900 nM; activity at 25 µM [25]: 325%; selectivity ratio at 48 h [26]: 50 to 90; selectivity ratio at 48 h [27]: > 1000 |
| CCC(C)(C)c1ccc(OCCCCCCCN2CCCCCC2)cc1.O=C(O)C(=O)O | 128 nM |  |  |  |  |  |  |  |  | 2.926 |  |  |
| CCC(C)(C)c1ccc(OCCCCCCCN2CCCC(C)C2)cc1.O=C(O)C(=O)O (centres undefined) | 36.6 nM | inactive | inactive | Active | inactive | inactive | inactive | inactive | Non-Toxic | 2.983 |  | Activity [5]: Active; Activity [29]: inactive; Activity [10]: inactive |
| CCC(C)(C)c1ccc(OCCCCCCN2CCC(C)CC2)cc1.O=C(O)C(=O)O | 60.5 nM | Active | Active | Active | inactive | inactive | inactive | inactive | Non-Toxic |  | Active | Activity [5]: Active; Activity [28]: Toxic |
| CCC(C)(C)c1ccc(OCCCCCCCCN2CCCCCC2)cc1.O=C(O)C(=O)O | 182 nM |  |  |  |  |  |  |  |  | 3.384 |  |  |
| CCC(C)(C)c1ccc(OCCCCN2CCCCC2)cc1.O=C(O)C(=O)O |  | Active | inactive |  | inactive | inactive | inactive | inactive | Non-Toxic | 1.883 | Active | Ki [18]: 140 nM; Activity [20]: Toxic; Activity [21]: Toxic; Activity [14]: Non-Toxic; Activity [16]: inactive |
